Test results: ChEMBL document CHEMBL1275556, “High prevalence of plasmid-mediated quinolone resistance genes qnr and aac(6')-Ib-cr in clinical isolates of Enterobacteriaceae from nine teaching hospitals in China” (2008)
≈ marks a conversion by molar mass, not a printed value.

Legend:
Escherichia coli [1] = experiment: Antimicrobial activity against aac(6')-Ib-cr-negative Escherichia coli PU12T harboring wild-type GyrA, GyrB, ParC and qnrS genes by agar dilution method; format: functional
Procedure, shortened: (§1)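 MICs were determined by the CLSI agar dilution method (M7-A7) and interpreted against CLSI M100-S17 breakpoints.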

Citrobacter freundii [2] = experiment: Antimicrobial activity against aac(6')-Ib-cr-positive Citrobacter freundii PU55 harboring GyrA T83I, ParC S80I mutant, wild-type GyrB, qnrA genes by agar dilution method; format: functional; procedure, shortened: as §1
Enterobacter cloacae [3] = experiment: Antimicrobial activity against aac(6')-Ib-cr-negative Enterobacter cloacae SH39 harboring GyrA S83I, ParC S80I mutant, wild-type GyrB and qnrA genes by agar dilution method; format: functional
Klebsiella pneumoniae [4] = experiment: Antimicrobial activity against aac(6')-Ib-cr-negative Klebsiella pneumoniae SY22 harboring GyrA S83I, ParC S80I mutant, wild-type GyrB and qnrS genes by agar dilution method; format: functional; procedure, shortened: as §1
Klebsiella pneumoniae [5] = experiment: Antimicrobial activity against aac(6')-Ib-cr-negative Klebsiella pneumoniae SY22T harboring qnrS gene by agar dilution method; format: functional; procedure, shortened: as §1
Klebsiella pneumoniae [6] = experiment: Antimicrobial activity against aac(6')-Ib-cr-positive Klebsiella pneumoniae SY26 harboring GyrA S83I, ParC S80I mutant, wild-type GyrB and qnrB genes by agar dilution method; format: functional
Procedure, shortened: (§2)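 MICs were determined on clinical isolates by CLSI agar dilution (M7-A7) and interpreted against CLSI M100-S17 breakpoints.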

Klebsiella pneumoniae [7] = experiment: Antimicrobial activity against aac(6')-Ib-cr-positive Klebsiella pneumoniae SY26T harboring wild-type GyrA, ParC, GyrB and qnrB genes by agar dilution method; format: functional
Procedure, shortened: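 Transconjugants were made by conjugating a qnr/aac(6')-Ib-cr donor with azide-resistant E. coli J53. MICs were read by CLSI agar dilution (M7-A7) and interpreted per M100-S17.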

Citrobacter freundii [8] = experiment: Antimicrobial activity against aac(6')-Ib-cr-positive Citrobacter freundii TJ15 harboring GyrA T83I, ParC S80I mutant, wild-type GyrB, qnrB genes by agar dilution method; format: functional; procedure, shortened: as §1
Citrobacter freundii [9] = experiment: Antimicrobial activity against aac(6')-Ib-cr-positive Citrobacter freundii TJ15T harboring wild-type GyrA, ParC, GyrB genes by agar dilution method; format: functional; procedure, shortened: as §1
Enterobacter cloacae [10] = experiment: Antimicrobial activity against aac(6')-Ib-cr-negative Enterobacter cloacae WH42 harboring wild-type GyrA, ParC, GyrB and qnrA genes by agar dilution method; format: functional
Enterobacter cloacae [11] = experiment: Antimicrobial activity against aac(6')-Ib-cr-negative Enterobacter cloacae WH42T harboring qnrA gene by agar dilution method; format: functional
Klebsiella pneumoniae [12] = experiment: Antimicrobial activity against aac(6')-Ib-cr-positive Klebsiella pneumoniae WH99 harboring wild-type GyrA, ParC, GyrB and qnrB genes by agar dilution method; format: functional; procedure, shortened: as §2
Klebsiella pneumoniae [13] = experiment: Antimicrobial activity against aac(6')-Ib-cr-positive Klebsiella pneumoniae WH99T harboring qnrB gene by agar dilution method; format: functional
Procedure, shortened: (§3)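 Transconjugants were made by conjugating a qnr/aac(6')-Ib-cr donor with azide-resistant E. coli J53. Selection used Trypticase soy agar with sodium azide 150 µg/ml and sulfamethoxazole 180 µg/ml. […] MICs were read by CLSI agar dilution (M7-A7) and interpreted per M100-S17.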

Escherichia coli [14] = experiment: Antimicrobial activity against aac(6')-Ib-cr-negative Escherichia coli PU12 harboring GyrA S83L mutant, wild-type GyrB, ParC and qnrS genes by agar dilution method; format: functional; procedure, shortened: as §1
Escherichia coli [15] = experiment: Antimicrobial activity against aac(6')-Ib-cr-positive Escherichia coli FJ3 harboring GyrA S83L, ParC S80R mutant, wild-type GyrB and qnrB genes by agar dilution method; format: functional; procedure, shortened: as §1
Escherichia coli [16] = experiment: Antimicrobial activity against aac(6')-Ib-cr-positive Escherichia coli FJ3T harboring wild-type GyrA, ParC, GyrB and qnrB genes by agar dilution method
Enterobacter cloacae [17] = experiment: Antimicrobial activity against aac(6')-Ib-cr-negative Enterobacter cloacae FJ61 harboring GyrA S83I, GyrA D87A, ParC S80I mutant, wild-type GyrB and qnrS genes by agar dilution method; format: functional
Enterobacter cloacae [18] = experiment: Antimicrobial activity against aac(6')-Ib-cr-positive Enterobacter cloacae FJ63 harboring GyrA S83I, GyrA D87A, ParC S80I mutant, wild-type GyrB and qnrS genes by agar dilution method; format: functional
Enterobacter cloacae [19] = experiment: Antimicrobial activity against aac(6')-Ib-cr-positive Enterobacter cloacae FJ63T harboring qnrS gene by agar dilution method; format: functional
Enterobacter cloacae [20] = experiment: Antimicrobial activity against aac(6')-Ib-cr-negative Enterobacter cloacae FJ67 harboring […] and qnrS genes by agar dilution method; format: functional
Enterobacter cloacae [21] = experiment: Antimicrobial activity against aac(6')-Ib-cr-negative Enterobacter cloacae FJ67T harboring qnrS gene by agar dilution method; format: functional
Klebsiella pneumoniae [22] = experiment: Antimicrobial activity against aac(6')-Ib-cr-positive Klebsiella pneumoniae GZ40 harboring GyrA S83I, ParC S80I mutant, wild-type GyrB and qnrB genes by agar dilution method; format: functional; procedure, shortened: as §1
Enterobacter cloacae [23] = experiment: Antimicrobial activity against aac(6')-Ib-cr-negative Enterobacter cloacae GZ47 harboring qnrB and qnrS genes by agar dilution method; format: functional
Enterobacter cloacae [24] = experiment: Antimicrobial activity against aac(6')-Ib-cr-negative Enterobacter cloacae GZ47T harboring qnrB gene by agar dilution method; format: functional
Enterobacter cloacae [25] = experiment: Antimicrobial activity against aac(6')-Ib-cr-negative Enterobacter cloacae GZ51 harboring qnrA gene by agar dilution method; format: functional
Enterobacter cloacae [26] = experiment: Antimicrobial activity against aac(6')-Ib-cr-negative Enterobacter cloacae GZ51T harboring qnrA gene by agar dilution method; format: functional
Citrobacter freundii [27] = experiment: Antimicrobial activity against aac(6')-Ib-cr-positive Citrobacter freundii JN1 harboring GyrA T83I, ParC S80I mutant, wild-type GyrB and qnrA genes by agar dilution method; format: functional; procedure, shortened: as §1
Citrobacter freundii [28] = experiment: Antimicrobial activity against aac(6')-Ib-cr-positive Citrobacter freundii JN1T by agar dilution method; format: functional; procedure, shortened: as §1
Klebsiella pneumoniae [29] = experiment: Antimicrobial activity against aac(6')-Ib-cr-positive Klebsiella pneumoniae JN132 harboring GyrA S83I, ParC S80I mutant, wild-type GyrB and qnrB genes by agar dilution method; format: functional; procedure, shortened: as §2
Klebsiella pneumoniae [30] = experiment: Antimicrobial activity against aac(6')-Ib-cr-positive Klebsiella pneumoniae JN132T harboring qnrB gene by agar dilution method; format: functional; procedure, shortened: as §3
Klebsiella pneumoniae [31] = experiment: Antimicrobial activity against aac(6')-Ib-cr-positive Klebsiella pneumoniae JN41 harboring GyrA S83I, ParC S80I mutant, wild-type GyrB and qnrB genes by agar dilution method; format: functional; procedure, shortened: as §2
Klebsiella pneumoniae [32] = experiment: Antimicrobial activity against aac(6')-Ib-cr-positive Klebsiella pneumoniae JN41T harboring qnrB gene by agar dilution method; format: functional; procedure, shortened: as §3
Citrobacter freundii [33] = experiment: Antimicrobial activity against aac(6')-Ib-cr-negative Citrobacter freundii JN64 harboring GyrA T83I, wild-type ParC, GyrB and qnrA genes by agar dilution method; format: functional; procedure, shortened: as §1
Citrobacter freundii [34] = experiment: Antimicrobial activity against aac(6')-Ib-cr-negative Citrobacter freundii JN64T harboring qnrA gene by agar dilution method; format: functional; procedure, shortened: as §1
Citrobacter freundii [35] = experiment: Antimicrobial activity against aac(6')-Ib-cr-positive Citrobacter freundii JS33 harboring GyrA T83I mutant, wild-type ParC, GyrB, qnrA and qnrB genes by agar dilution method; format: functional; procedure, shortened: as §1
Citrobacter freundii [36] = experiment: Antimicrobial activity against aac(6')-Ib-cr-positive Citrobacter freundii PU55T harboring wild-type GyrA, ParC, GyrB and qnrA genes by agar dilution method
Enterobacter cloacae [37] = experiment: Antimicrobial activity against aac(6')-Ib-cr-negative Enterobacter cloacae SH39T harboring qnrA gene by agar dilution method; format: functional
Enterobacter cloacae [38] = experiment: Antimicrobial activity against aac(6')-Ib-cr-negative Enterobacter cloacae FJ61T harboring qnrS gene by agar dilution method; format: functional
Klebsiella pneumoniae [39] = experiment: Antimicrobial activity against aac(6')-Ib-cr-positive Klebsiella pneumoniae GZ40T harboring qnrB gene by agar dilution method
Citrobacter freundii [40] = experiment: Antimicrobial activity against aac(6')-Ib-cr-positive Citrobacter freundii JS33T harboring qnrA gene by agar dilution method; format: functional; procedure, shortened: as §1

| Compound | MIC (Citrobacter freundii [2]) [µg/mL] | MIC (Enterobacter cloacae [3]) [µg/mL] | MIC (Klebsiella pneumoniae [4]) [µg/mL] | MIC (Klebsiella pneumoniae [6]) [µg/mL] | MIC (Klebsiella pneumoniae [7]) [µg/mL] | MIC (Citrobacter freundii [8]) [µg/mL] | MIC (Citrobacter freundii [9]) [µg/mL] | MIC (Enterobacter cloacae [10]) [µg/mL] | MIC (Enterobacter cloacae [11]) [µg/mL] | MIC (Klebsiella pneumoniae [13]) [µg/mL] | MIC (Escherichia coli [14]) [µg/mL] | MIC (Escherichia coli [15]) [µg/mL] | MIC (Escherichia coli [16]) [µg/mL] | MIC (Enterobacter cloacae [17]) [µg/mL] | MIC (Enterobacter cloacae [18]) [µg/mL] | MIC (Enterobacter cloacae [19]) [µg/mL] | MIC (Enterobacter cloacae [20]) [µg/mL] | MIC (Enterobacter cloacae [21]) [µg/mL] | MIC (Klebsiella pneumoniae [22]) [µg/mL] | MIC (Enterobacter cloacae [23]) [µg/mL] | further results |
| --- | --- | --- | --- | --- | --- | --- | --- | --- | --- | --- | --- | --- | --- | --- | --- | --- | --- | --- | --- | --- | --- |
| CC(C)(O/N=C(\C(=O)N[C@@H]1C(=O)N2C(C(=O)[O-])=C(C[n+]3ccccc3)CS[C@H]12)c1csc(N)n1)C(=O)O [CEFTAZIDIME] | 64 (≈ 117 µM) | 2 (≈ 3.66 µM) | 4 (≈ 7.32 µM) | 256 (≈ 468 µM) | 16 (≈ 29.3 µM) | 4 (≈ 7.32 µM) | 2 (≈ 3.66 µM) | 256 (≈ 468 µM) | 16 (≈ 29.3 µM) | 4 (≈ 7.32 µM) | 4 (≈ 7.32 µM) | 4 (≈ 7.32 µM) | 2 (≈ 3.66 µM) | 16 (≈ 29.3 µM) | 128 (≈ 234 µM) | 4 (≈ 7.32 µM) | 4 (≈ 7.32 µM) | 4 (≈ 7.32 µM) | 256 (≈ 468 µM) | 128 (≈ 234 µM) | MIC (Escherichia coli [1]): 1 µg/mL (≈ 1.83 µM); MIC (Klebsiella pneumoniae [5]): 1 µg/mL (≈ 1.83 µM); MIC (Klebsiella pneumoniae [12]): 16 µg/mL (≈ 29.3 µM); MIC (Enterobacter cloacae [24]): 2 µg/mL (≈ 3.66 µM); MIC (Enterobacter cloacae [25]): 64 µg/mL (≈ 117 µM); MIC (Enterobacter cloacae [26]): 32 µg/mL (≈ 58.5 µM); MIC (Citrobacter freundii [27]): 64 µg/mL (≈ 117 µM); MIC (Citrobacter freundii [28]): 1 µg/mL (≈ 1.83 µM); MIC (Klebsiella pneumoniae [29]): 32 µg/mL (≈ 58.5 µM); MIC (Klebsiella pneumoniae [30]): 32 µg/mL (≈ 58.5 µM); MIC (Klebsiella pneumoniae [31]): 2 µg/mL (≈ 3.66 µM); MIC (Klebsiella pneumoniae [32]): 1 µg/mL (≈ 1.83 µM); MIC (Citrobacter freundii [33]): 64 µg/mL (≈ 117 µM); MIC (Citrobacter freundii [34]): 2 µg/mL (≈ 3.66 µM); MIC (Citrobacter freundii [35]): 16 µg/mL (≈ 29.3 µM) |
| C[C@H]1COc2c(N3CCN(C)CC3)c(F)cc3c(=O)c(C(=O)O)cn1c23.C[C@H]1COc2c(N3CCN(C)CC3)c(F)cc3c(=O)c(C(=O)O)cn1c23.O [LEVOFLOXACIN] | 32 | 32 | > 32 | 32 | 0.25 | 4 | 0.5 | 2 | 0.25 | 0.25 | 4 | 4 | 0.25 | > 32 | > 32 | 0.5 | 8 | 1 | > 32 | 2 | MIC (Citrobacter freundii [36]): 0.25 µg/mL; MIC (Enterobacter cloacae [37]): 0.5 µg/mL; MIC (Enterobacter cloacae [38]): 0.5 µg/mL; MIC (Klebsiella pneumoniae [39]): 0.25 µg/mL; MIC (Enterobacter cloacae [24]): 0.25 µg/mL; MIC (Enterobacter cloacae [25]): 0.5 µg/mL; MIC (Enterobacter cloacae [26]): 0.25 µg/mL; MIC (Citrobacter freundii [27]): 16 µg/mL; MIC (Citrobacter freundii [28]): 0.25 µg/mL; MIC (Klebsiella pneumoniae [29]): 8 µg/mL; MIC (Klebsiella pneumoniae [30]): 0.25 µg/mL; MIC (Klebsiella pneumoniae [31]): > 32 µg/mL; MIC (Klebsiella pneumoniae [32]): 0.25 µg/mL; MIC (Citrobacter freundii [33]): 8 µg/mL; MIC (Citrobacter freundii [34]): 0.5 µg/mL; MIC (Citrobacter freundii [35]): 2 µg/mL; MIC (Citrobacter freundii [40]): 0.25 µg/mL |
